Measurements from different studies.
Lines come from different studies, so protocols differ.
Cell line: HepG2
Effect on: cell growth or viability

SMILES | technique | time | CC50
FC(F)(F)c1cc(Nc2ncnc3ccc(-c4cccc(N5CCOCC5)c4)cc23)ccc1Cl | MTT | 48 h | 29 µM
N=C(CC(O)c1nc2cc(F)ccc2c2ccc(F)cc12)Nc1ccc(F)cc1 (centres unmarked) | neutral red | 24 h | 19.4 µM
CC(C)N(c1ccc(C#N)cc1)c1ccc(NC(=O)CN(C)c2ccccc2N2CCCC2=O)cn1 | ATP luminescence | 48 h | > 40 µM
CN1CCN(c2cccc(-c3ccc4ncnc(Nc5ccc([N+](=O)[O-])c(C(F)(F)F)c5)c4c3)c2)CC1 | MTT | 48 h | 34 µM
CCCCN(c1ccc(C)cc1)c1ccc(NC(=O)CN(C)c2ccccc2N2CCCC2=O)cc1 | ATP luminescence | 48 h | > 40 µM
N=C(CC(O)c1ccnc2c1ccc1ccccc12)Nc1ccc(F)cc1 (centres unmarked) | neutral red | – | 33.3 µM
Cc1ccc(Nc2ncnc3ccc(-c4cccc(N5CCOCC5)c4)cc23)cc1 | MTT | 48 h | 19 µM
O=C1C(O)=C([C@H]2CC[C@H](c3ccc(Cl)cc3)CC2)C(=O)c2ccccc21 | ATP luminescence | 72 h | 9.67 µM
Clc1ccc(Nc2ncnc3ccc(-c4cccc(N5CCOCC5)c4)cc23)cc1 | MTT | 48 h | 18 µM
CO[C@H]1/C=C/O[C@@]2(C)Oc3c(C)c(O)c4c(c3C2=O)C2=NC3(CCN(CC(C)C)CC3)NC2=C(NC(=O)/C(C)=C\C=C\[C@H](C)[C@H](O)[C@@H](C)[C@@H](O)[C@@H](C)[C@H](OC(C)=O)[C@@H]1C)C4=O | – | 48 h | 170 µM
CC(C)N(c1ccc(NC(=O)CN(C)c2ccccc2N2CCCC2=O)cc1)c1ccc(Cl)c(F)c1 | ATP luminescence | 48 h | > 40 µM
N=C(CC(O)c1nc2ccccc2c2ccccc12)Nc1ccc(F)cc1 (centres unmarked) | neutral red | 24 h | 48.5 µM
O=C(Nc1ccncc1)c1cc([N+](=O)[O-])ccc1Cl | ATP luminescence | 72 h | 18.1 µM
Cc1ccc(Oc2ccc(NC(=O)CNc3ccccc3N3CCCCC3=O)cc2)cc1 | ATP luminescence | 48 h | 15 µM
O=[N+]([O-])c1ccc(Nc2ncnc3ccc(-c4cccc(N5CCOCC5)c4)cc23)cc1C(F)(F)F | MTT | 48 h | > 40 µM
CCC(C)N(c1ccc(C)cc1)c1ccc(NC(=O)CN(C)c2ccccc2N2CCCC2=O)cc1 (centres unmarked) | ATP luminescence | 48 h | > 40 µM
CCCCCCNc1nc(NC2CCN(C)CC2)c2cc(OC)c(OC)cc2n1 | ATP luminescence | 72 h | 2.03 µM
